ChEMBL document CHEMBL1145833, “Studies on the synthesis and biological properties of non-carrier-added [(125)I and (131)I]-labeled arylalkylidenebisphosphonates: potent bone-seekers for diagnosis and therapy of malignant osseous lesions” (J Med Chem, 2003)

Assays:
Conditions in all cases: in vivo
Mus musculus [1] = species on record: Mus musculus; test: Distribution of compound in femur tissue of mice after 2 hr injection time was determined; type: ADME, organism-based
Outline: (§1)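 Healthy athymic nude mice (balb/c nu/nu, 20–25 g, both sexes) received 50–400 KBq radioiodinated bisphosphonate in 100 µL phosphate buffer pH 6–7 by tail-vein injection. Three animals were sacrificed per time point. Tissues were excised, weighed and gamma-counted. Values are % injected dose per gram tissue, mean ± 1 SD, n = 3.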

Mus musculus [2] = species on record: Mus musculus; test: Distribution of compound in skull tissue of mice after 2 hr injection time was determined; type: ADME, organism-based; outline: as §1
Mus musculus [3] = species on record: Mus musculus; test: Distribution of compound in heart tissue of mice after 2 hr injection time was determined; type: ADME, organism-based; outline: as §1
Mus musculus [4] = species on record: Mus musculus; test: Distribution of compound in intestine tissue of mice after 0.5 hr injection time was determined; type: ADME, organism-based; outline: as §1
Mus musculus [5] = species on record: Mus musculus; test: Distribution of compound in kidneys tissue of mice after 24 hr injection time was determined; type: ADME, organism-based, Kidney; outline: as §1
Mus musculus [6] = species on record: Mus musculus; test: Distribution of compound in liver tissue of mice after 5 hr injection time was determined; type: ADME, organism-based; outline: as §1
Mus musculus [7] = species on record: Mus musculus; test: Distribution of compound in blood tissue of mice after 5 h injection time was determined; type: ADME, organism-based; outline: as §1
Mus musculus [8] = species on record: Mus musculus; test: Distribution of compound in intestine tissue of mice after 24 hr injection time was determined; type: ADME, organism-based; outline: as §1
Mus musculus [9] = species on record: Mus musculus; test: Distribution of compound in stomach tissue of mice after 2 hr injection time was determined; type: ADME, organism-based; outline: as §1
Mus musculus [10] = species on record: Mus musculus; test: Distribution of compound in heart tissue of mice after 5 hr injection time was determined; type: ADME, organism-based; outline: as §1
Mus musculus [11] = species on record: Mus musculus; test: Distribution of compound in lungs tissue of mice after 24 hr injection time was determined; type: ADME, organism-based, Lung; outline: as §1
Mus musculus [12] = species on record: Mus musculus; test: Distribution of compound in thyroid tissue of mice after 24 h injection time was determined; type: ADME, organism-based, Thyroid gland
Outline: (§2)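 Healthy athymic nude balb/c nu/nu mice (20–25 g) received 50–400 KBq radioiodinated bisphosphonate in 100 μL phosphate buffer, pH 6–7, by tail-vein injection. Three animals were sacrificed per time point. Thyroid-containing tissue was excised, weighed and gamma-counted. Values are % of injected dose, mean ± 1 SD of three mice.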

Mus musculus [13] = species on record: Mus musculus; test: Distribution of compound in femur tissue of mice after 5 hr injection time was determined; type: ADME, organism-based; outline: as §1
Mus musculus [14] = species on record: Mus musculus; test: Distribution of compound in stomach tissue of mice after 0.5 hr injection time was determined; type: ADME, organism-based; outline: as §1
Mus musculus [15] = species on record: Mus musculus; test: Distribution of compound in intestine tissue of mice after 5 hr injection time was determined; type: ADME, organism-based; outline: as §1
Mus musculus [16] = species on record: Mus musculus; test: Distribution of compound in liver tissue of mice after 2 h injection time was determined; type: ADME, organism-based; outline: as §1
Mus musculus [17] = species on record: Mus musculus; test: Distribution of compound in heart tissue of mice after 24 hr injection time was determined; type: ADME, organism-based; outline: as §1
Mus musculus [18] = species on record: Mus musculus; test: Distribution of compound in blood tissue of mice after 24 hr injection time was determined; type: ADME, organism-based; outline: as §1
Mus musculus [19] = species on record: Mus musculus; test: Distribution of compound in spleen tissue of mice after 0.5 hr injection time was determined; type: ADME, organism-based; outline: as §1
Mus musculus [20] = species on record: Mus musculus; test: Distribution of compound in thyroid tissue of mice after 5 h injection time was determined; type: ADME, organism-based, Thyroid gland; outline: as §2
Mus musculus [21] = species on record: Mus musculus; test: Distribution of compound in skull tissue of mice after 24 hr injection time was determined; type: ADME, organism-based; outline: as §1
Mus musculus [22] = species on record: Mus musculus; test: Distribution of compound in kidneys tissue of mice after 5 hr injection time was determined; type: ADME, organism-based, Kidney; outline: as §1
Mus musculus [23] = species on record: Mus musculus; test: Distribution of compound in lungs tissue of mice after 5 hr injection time was determined; type: ADME, organism-based, Lung; outline: as §1
Mus musculus [24] = species on record: Mus musculus; test: Distribution of compound in intestine tissue of mice after 2 hr injection time was determined; type: ADME, organism-based; outline: as §1
Mus musculus [25] = species on record: Mus musculus; test: Distribution of compound in liver tissue of mice after 24 hr injection time was determined; type: ADME, organism-based; outline: as §1
Mus musculus [26] = species on record: Mus musculus; test: Distribution of compound in femur tissue of mice after 24 hr injection time was determined; type: ADME, organism-based; outline: as §1
Mus musculus [27] = species on record: Mus musculus; test: Distribution of compound in kidneys tissue of mice after 0.5 hr injection time was determined; type: ADME, organism-based, Kidney; outline: as §1
Mus musculus [28] = species on record: Mus musculus; test: Distribution of compound in skull tissue of mice after 0.5 hr injection time was determined; type: ADME, organism-based; outline: as §1
Mus musculus [29] = species on record: Mus musculus; test: Distribution of compound in liver tissue of mice after 0.5 hr injection time was determined; type: ADME, organism-based; outline: as §1
Mus musculus [30] = species on record: Mus musculus; test: Distribution of compound in lungs tissue of mice after 0.5 h injection time was determined; type: ADME, organism-based, Lung; outline: as §1
Mus musculus [31] = species on record: Mus musculus; test: Distribution of compound in spleen tissue of mice after 5 h injection time was determined; type: ADME, organism-based; outline: as §1
Mus musculus [32] = species on record: Mus musculus; test: Distribution of compound in thyroid tissue of mice after 2 hr injection time was determined; type: ADME, organism-based, Thyroid gland; outline: as §2
Mus musculus [33] = species on record: Mus musculus; test: Distribution of compound in spleen tissue of mice after 24 hr injection time was determined; type: ADME, organism-based; outline: as §1
Mus musculus [34] = species on record: Mus musculus; test: Distribution of compound in femur tissue of mice after 0.5 hr injection time was determined; type: ADME, organism-based; outline: as §1
Mus musculus [35] = species on record: Mus musculus; test: Distribution of compound in kidneys tissue of mice after 2 hr injection time was determined; type: ADME, organism-based, Kidney; outline: as §1
Mus musculus [36] = species on record: Mus musculus; test: Distribution of compound in thyroid tissue of mice after 0.5 hr injection time was determined; type: ADME, organism-based, Thyroid gland; outline: as §2
Mus musculus [37] = species on record: Mus musculus; test: Distribution of compound in blood tissue of mice after 2 hr injection time was determined; type: ADME, organism-based; outline: as §1
Mus musculus [38] = species on record: Mus musculus; test: Distribution of compound in stomach tissue of mice after 24 hr injection time was determined; type: ADME, organism-based; outline: as §1
Mus musculus [39] = species on record: Mus musculus; test: Distribution of compound in skull tissue of mice after 5 h injection time was determined; type: ADME, organism-based; outline: as §1
Mus musculus [40] = species on record: Mus musculus; test: Distribution of compound in stomach tissue of mice after 5 hr injection time was determined; type: ADME, organism-based; outline: as §1
Mus musculus [41] = species on record: Mus musculus; test: Distribution of compound in lungs tissue of mice after 2 hr injection time was determined; type: ADME, organism-based, Lung; outline: as §1
Mus musculus [42] = species on record: Mus musculus; test: Distribution of compound in spleen tissue of mice after 2 hr injection time was determined; type: ADME, organism-based; outline: as §1
Mus musculus [43] = species on record: Mus musculus; test: Distribution of compound in heart tissue of mice after 0.5 hr injection time was determined; type: ADME, organism-based; outline: as §1
Mus musculus [44] = species on record: Mus musculus; test: Distribution of compound in blood tissue of mice after 0.5 hr injection time was determined; type: ADME, organism-based; outline: as §1

SMILES: O=P(O)(O)C(Cc1cccc(I)c1)P(=O)(O)O
- Injected (Mus musculus [1]): 21.16%
- Injected (Mus musculus [2]): 7.64%
- Injected (Mus musculus [3]): 0.26%
- Injected (Mus musculus [4]): 0.37%
- Injected (Mus musculus [5]): 1.06%
- Injected (Mus musculus [6]): 0.94%
- Injected (Mus musculus [7]): 0.11%
- Injected (Mus musculus [8]): 0.28%
- Injected (Mus musculus [9]): 1.12%
- Injected (Mus musculus [10]): 0.07%
- Injected (Mus musculus [11]): 0.06%
- Injected (Mus musculus [12]): 0.02%
- Injected (Mus musculus [13]): 10%
- Injected (Mus musculus [14]): 1.14%
- Injected (Mus musculus [15]): 0.24%
- Injected (Mus musculus [16]): 2.14%
- Injected (Mus musculus [17]): 0.04%
- Injected (Mus musculus [18]): 0.03%
- Injected (Mus musculus [19]): 0.35%
- Injected (Mus musculus [20]): 0.06%
- Injected (Mus musculus [21]): 7.13%
- Injected (Mus musculus [22]): 2.26%
- Injected (Mus musculus [23]): 0.1%
- Injected (Mus musculus [24]): 0.28%
- Injected (Mus musculus [25]): 0.23%
- Injected (Mus musculus [26]): 15.25%
- Injected (Mus musculus [27]): 8.23%
- Injected (Mus musculus [28]): 10.28%
- Injected (Mus musculus [29]): 2.98%
- Injected (Mus musculus [30]): 1%
- Injected (Mus musculus [31]): 0.12%
- Injected (Mus musculus [32]): 0.14%
- Injected (Mus musculus [33]): 0.1%
- Injected (Mus musculus [34]): 18.8%
- Injected (Mus musculus [35]): 3.68%
- Injected (Mus musculus [36]): 0.21%
- Injected (Mus musculus [37]): 0.31%
- Injected (Mus musculus [38]): 0.05%
- Injected (Mus musculus [39]): 6.16%
- Injected (Mus musculus [40]): 0.23%
- Injected (Mus musculus [41]): 0.35%
- Injected (Mus musculus [42]): 0.26%
- Injected (Mus musculus [43]): 0.9%
- Injected (Mus musculus [44]): 2.22%

SMILES: O=P(O)(O)C(NCCc1cccc(I)c1)P(=O)(O)O
- Injected (Mus musculus [5]): 0.4%
- Injected (Mus musculus [8]): 0.1%
- Injected (Mus musculus [11]): 0.67%
- Injected (Mus musculus [12]): 0.02%
- Injected (Mus musculus [17]): 0.19%
- Injected (Mus musculus [18]): 0.18%
- Injected (Mus musculus [21]): 0.91%
- Injected (Mus musculus [25]): 5.57%
- Injected (Mus musculus [26]): 1.39%
- Injected (Mus musculus [33]): 2.49%
- Injected (Mus musculus [38]): 0.07%
